Published values gathered from unrelated publications.
Protocols differ between the studies behind these lines.
Target: Mitogen-activated protein kinase kinase kinase 5 (MAP3K5, Homo sapiens, UniProt Q99683)
Sequence (Q99683 1-1374, as in one of the studies): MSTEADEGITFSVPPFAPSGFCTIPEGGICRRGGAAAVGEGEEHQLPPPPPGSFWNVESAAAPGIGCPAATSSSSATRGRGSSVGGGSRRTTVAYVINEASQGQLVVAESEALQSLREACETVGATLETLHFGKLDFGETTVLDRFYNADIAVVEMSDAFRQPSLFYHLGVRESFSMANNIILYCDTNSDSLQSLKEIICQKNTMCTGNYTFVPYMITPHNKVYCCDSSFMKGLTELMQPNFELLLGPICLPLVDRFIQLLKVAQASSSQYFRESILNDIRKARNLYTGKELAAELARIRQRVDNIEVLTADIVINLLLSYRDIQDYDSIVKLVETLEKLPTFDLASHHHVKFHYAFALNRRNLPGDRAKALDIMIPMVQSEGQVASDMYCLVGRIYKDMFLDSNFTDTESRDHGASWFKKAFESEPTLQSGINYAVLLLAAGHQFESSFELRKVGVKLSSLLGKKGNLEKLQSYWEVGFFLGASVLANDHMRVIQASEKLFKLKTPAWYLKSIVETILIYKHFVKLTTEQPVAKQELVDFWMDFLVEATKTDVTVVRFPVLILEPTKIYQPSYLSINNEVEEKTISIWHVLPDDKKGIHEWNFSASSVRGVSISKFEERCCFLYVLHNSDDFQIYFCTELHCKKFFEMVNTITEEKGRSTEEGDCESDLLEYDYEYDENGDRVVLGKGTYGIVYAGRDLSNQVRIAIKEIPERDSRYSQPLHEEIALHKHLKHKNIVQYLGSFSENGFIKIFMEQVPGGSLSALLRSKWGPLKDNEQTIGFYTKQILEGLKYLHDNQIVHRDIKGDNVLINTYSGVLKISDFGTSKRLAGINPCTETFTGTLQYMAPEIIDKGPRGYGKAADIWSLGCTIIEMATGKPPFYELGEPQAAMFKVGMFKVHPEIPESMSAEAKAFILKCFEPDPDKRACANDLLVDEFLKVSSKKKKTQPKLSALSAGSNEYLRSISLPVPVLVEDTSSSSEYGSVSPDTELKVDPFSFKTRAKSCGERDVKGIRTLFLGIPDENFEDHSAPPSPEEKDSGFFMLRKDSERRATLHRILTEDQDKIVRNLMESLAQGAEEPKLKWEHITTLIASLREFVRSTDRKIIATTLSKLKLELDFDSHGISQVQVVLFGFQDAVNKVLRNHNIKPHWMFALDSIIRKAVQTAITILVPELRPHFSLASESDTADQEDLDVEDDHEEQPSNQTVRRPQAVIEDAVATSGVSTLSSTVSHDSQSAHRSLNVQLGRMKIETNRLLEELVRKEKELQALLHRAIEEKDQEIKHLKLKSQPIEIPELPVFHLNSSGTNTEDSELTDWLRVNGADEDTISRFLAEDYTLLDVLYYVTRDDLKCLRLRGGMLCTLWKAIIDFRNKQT

Compound | observed | action | method | tested at | endpoint | result
C#Cc1cc(-c2cc(Nc3nc(N[C@@H](C)c4ccc(F)cn4)ncc3Cl)n[nH]2)ccc1C=O | enzyme activity | inhibitor |  | 0.2 µM | inhibition | 4.04%
C=CC(=O)N1CCC[C@@H](n2nc(-c3ccc(Oc4ccccc4)cc3)c3c(N)ncnc32)C1 | enzyme activity | inhibitor |  | 1 µM | inhibition | 10%
Cc1ccc(NC(=O)c2ccnc(C(F)(F)F)c2)cc1-c1cc(OCCO)nc(N2CCOCC2)c1 | binding |  |  | 1 µM | remaining binding | 92%
CO[C@@H]1[C@H](N(C)C(=O)c2ccccc2)C[C@H]2O[C@]1(C)n1c3ccccc3c3c4c(c5c6ccccc6n2c5c31)C(=O)NC4 | enzyme activity | inhibitor |  | 1 µM | inhibition | 0%
COc1ccc2oc(-c3ccc4nc(N)oc4c3)c/c(=N\c3ccccc3NC(=O)CCN)c2c1 | binding |  |  | 1 µM | remaining binding | 100%
CN1CCN(C(=O)c2ccc(NC(=O)Nc3ccc(N(C)c4ccnc(Nc5ccc(CS(C)(=O)=O)cc5)n4)cc3)cc2)CC1 | binding |  |  | 1 µM | remaining binding | 100%
CCCCC(=O)Nc1ccc(-c2ccc3ncn(CCC)c(=O)c3c2)cn1 | binding |  | competition with immobilised ligand | 0.5 µM | remaining binding | 91%
Cc1cc(O)c(-c2ccc([C@@H](C)CN(C)C)cc2)c2c1[nH]c(=O)c1sccc12 | enzyme activity | inhibitor |  | 0.1 µM | inhibition | -7.51%
